CD11b adhes enh – increases human CD11b/CD18 adhesion to fibrinogen. 93,000 tested, 0.07% active. K562 CD11b/CD18 adhesion to fibrinogen, ATPlite luminescence. P05107+P11215. activation, % at 10 µM;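 active = 10 µM primary screen giving 50% or more activity, confirmed by 40% or more on retest at that dose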
Target sequence (P05107 whole entry, looked up, other chains not shown): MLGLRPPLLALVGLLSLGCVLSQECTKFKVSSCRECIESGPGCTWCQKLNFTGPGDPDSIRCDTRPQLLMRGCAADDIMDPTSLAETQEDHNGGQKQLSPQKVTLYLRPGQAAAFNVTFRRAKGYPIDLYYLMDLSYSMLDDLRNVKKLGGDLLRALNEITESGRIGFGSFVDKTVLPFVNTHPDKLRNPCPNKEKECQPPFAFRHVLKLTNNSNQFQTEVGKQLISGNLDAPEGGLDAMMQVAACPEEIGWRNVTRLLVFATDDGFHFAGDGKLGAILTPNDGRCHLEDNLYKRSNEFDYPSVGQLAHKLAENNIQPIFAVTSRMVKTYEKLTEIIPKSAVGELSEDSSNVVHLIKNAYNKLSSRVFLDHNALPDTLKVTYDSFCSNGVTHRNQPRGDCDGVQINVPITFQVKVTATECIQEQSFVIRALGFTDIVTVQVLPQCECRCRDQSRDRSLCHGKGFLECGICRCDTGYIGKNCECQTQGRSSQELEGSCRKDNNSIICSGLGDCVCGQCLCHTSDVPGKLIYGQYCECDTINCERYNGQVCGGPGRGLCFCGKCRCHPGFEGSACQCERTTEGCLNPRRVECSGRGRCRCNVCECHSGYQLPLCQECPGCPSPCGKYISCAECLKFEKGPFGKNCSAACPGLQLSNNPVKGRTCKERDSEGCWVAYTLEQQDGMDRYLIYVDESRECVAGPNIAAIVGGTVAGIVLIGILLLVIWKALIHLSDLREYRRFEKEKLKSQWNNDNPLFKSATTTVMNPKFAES
Ecoli tolC – growth inhibitors of E. coli BW25113 tolC mutant; OD615; growth inhibition, % at 10 µM (by protocol); 65,000 tested, 2.2% active; AID 573;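 active = growth inhibition at or above a cutoff equal to the mean over every tested compound plus 3 SD, cut at about 60% in these data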;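 note: growth measured after 20 h incubation at 37 °C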
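Test system: tolC-deleted E. coli BW25113 | Medium: LB with kanamycin 50 µg/mL | Compound dosing: Single concentration, 10 µM final per compound | Schedule: 37 °C, 20 h exposure | Measured by: OD at 615 nm | Evaluation: Percent growth inhibition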
Ecoli WT expand – blocks growth of wild type E. coli BW25113; OD600 absorbance; growth inhibition, % at 100 µM; 98,000 tested, 0.15% active;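 active = growth inhibition above about 50% at one test dose, limit read from the data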;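 note: growth measured after 20 h incubation at 37 °C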
Mac1 fbg inh – blocks human CD11b/CD18 adhesion to fibrinogen; P05107+P11215; K562 CD11b/CD18 adhesion to fibrinogen, ATPlite luminescence; Mn2+ added to activate the integrin; inhibition, % at 10 µM; 93,000 tested, 0.54% active;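 active = primary inhibition of 50% or more at 10 µM, then 40% or more on retest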
The depositor's hits bear a star; nt = no result given. The full list was thinned out, with hits kept by preference.

SMILES | CD11b adhes enh | Ecoli tolC | Ecoli WT expand | Mac1 fbg inh
CCc1ccc(NC(=O)CSC2=C(C#N)C(c3ccco3)C3=C(CCCC3=O)N2)cc1 (stereo unspecified) | -4 | 10 | -2 | -4
CC(C)(C)c1ccc(-c2csc(NNC3=NCCCCC3)n2)cc1 | -5 | nt | -1 | 89*
Cc1ccc(-c2csc3ncnc(Sc4nnc(CN5CCCCCC5=O)o4)c23)cc1 | 17 | 61* | 5 | -10
N#C/C(=N\Nc1ccccc1Cl)C(=O)c1ccccc1 | -11 | nt | -3 | 104*
O=C1c2ccccc2C(=O)N1CCCc1c[nH]c2ccc(Cl)cc12 | -3 | nt | nt | 28
Cc1ccc(Nc2nc(N)nc(CN3CCN(c4ccccc4)CC3)n2)cc1Cl | 3 | 77* | -1 | 0
Cc1ccc(/C=C/C(=O)C2C(=O)c3ccccc3C2=O)cc1 | -12 | nt | -7 | 95*
O=C(Nc1nc2ccccc2s1)C1CCCN1S(=O)(=O)c1ccc(Cl)cc1 (stereo unspecified) | 6 | 86* | -7 | 19
COc1ccc(CCNc2nc(-c3sc(C)nc3C)cs2)cc1OC | -7 | nt | -8 | 60*
Cc1cc(NC(=O)COC(=O)C(Nc2ccc(C(F)(F)F)cc2Cl)C(C)C)no1 (stereo unspecified) | nt | 91* | 1 | nt
CCOC(=O)N/N=C\c1ccc([N+](=O)[O-])o1 | nt | nt | 100* | nt
S=c1[nH]nc(-c2cc3c(s2)-c2ccccc2CC3)o1 | -7 | nt | 9 | 64*
O=C(Nc1ccc(Cl)cc1)NC1CCCCC1Cc1ccco1 (stereo unspecified) | nt | nt | 9 | nt
COc1ccc(/C=N/NC(=O)CCSc2nc3ccccc3s2)cc1 | 2 | nt | nt | 22
Oc1c(CN2CCCCC2)cc(COCc2ccccc2)c2cccnc12 | -1 | 100* | 30 | -2
COc1ccc(NC(=O)N2CCC(c3nc(-c4cccs4)no3)CC2)cc1 | -3 | 20 | 8 | -20
COc1ccccc1N1CCN(c2nc(C)nc3c2oc2ccccc23)CC1 | -3 | 97* | -3 | 44
Cc1ccc(-c2csc3ncnc(SCC(=O)Nc4nnc(C)s4)c23)cc1 | 36 | nt | -5 | -22
CN(Cc1cccs1)c1ncnc2sccc12 | -8 | 13 | 11 | 89*
CC(C)(C)c1cc(C(F)(F)F)nc(SCCCNC(=O)c2ccco2)n1 | -2 | 100* | 7 | 13
CCC(C)(C)n1nnnc1C(c1cc2cc(C)cc(C)c2[nH]c1=O)N1CCN(Cc2ccc3c(c2)OCO3)CC1 (stereo unspecified) | -4 | nt | -7 | 22
N#C/C(=C\c1ccc(Oc2ccc(C(F)(F)F)cc2[N+](=O)[O-])cc1)c1nc2ccccc2[nH]1 | 82* | nt | -4 | 3
c1ccc(Cc2nnc3sc(-c4ccccn4)nn23)cc1 | -1 | 1 | 4 | -4
CCn1nc(C)c(C(=O)Nc2cc(Oc3ccc(Cl)cc3)cc([N+](=O)[O-])c2)c1C | -3 | nt | -9 | -2
C(=C\c1ccccc1)/CN1CCN(C(c2ccccc2)c2ccccc2)CC1 | nt | 6 | nt | nt
SMILES | CD11b adhes enh | Ecoli tolC | Ecoli WT expand | Mac1 fbg inh
CCCN1C(=O)/C(=N\OCC(=O)NCC(F)(F)F)c2ccccc21 | 0 | nt | nt | 12
O=C(NCc1ccco1)c1ccc(S(=O)(=O)N2CCCc3ccccc32)cc1 | -3 | 71* | -8 | 7
O=C(O)c1cnc(-c2ccccc2)nc1Sc1cccc(Cl)c1 | -6 | nt | 3 | 62*
COc1cccc(CNC(=O)C(=O)NCC(c2ccco2)N2CCOCC2)c1 (stereo unspecified) | -3 | nt | nt | 8
Cc1cc(N2CCN(S(=O)(=O)c3ccc(Cl)cc3)CC2)c2ccccc2n1 | -8 | 37 | 3 | 85*
COc1ccccc1OCCCCCc1c(C)n[nH]c1C | -8 | 34 | 8 | 62*
Cc1ccc(-c2noc(CN(C(=O)c3cccc(Br)c3)C(C)C)n2)cc1 | 10 | 78* | 0 | 8
CCN1CCN(CCNC(=O)C2CCCN(Cc3nc(-c4cccc(Cl)c4)oc3C)C2)CC1 (stereo unspecified) | 0 | -11 | -4 | 6
S=C1NCN(C2CCCCC2)CN1Cc1ccccc1 | 0 | nt | nt | -13
CCOC(=O)C1CCN(Cc2cn[nH]c2-c2ccc(C)cc2)CC1 | -7 | 92* | 11 | 22
CCN(c1ccccc1)S(=O)(=O)c1ccc(Cl)c(NC(=O)CSc2n[nH]c(N)n2)c1 | 2 | nt | nt | -5
COc1ccc(-c2cc(C(=O)N3CCCc4ccccc43)no2)cc1OC | -3 | 39 | -12 | 13
CCc1cccc(NC(=O)c2ccc(NS(=O)(=O)c3c(C)noc3C)cc2)c1 | 0 | 77* | 14 | 0
COc1ccc(-c2cn3c4c(sc3n2)CCCC4)cc1 | -4 | 40 | -4 | 55*
Cc1ccc2[nH]c3c(N4CCN(Cc5ccc6c(c5)OCO6)CC4)ncnc3c2c1 | -7 | 7 | -7 | 91*
C=C(C)COc1ccc(-c2[nH]ncc2-c2ccc(OC)c(OC)c2)c(O)c1 | -5 | 91* | 2 | 37
CCCCC(=O)Nc1sc2c(c1C(=O)OCC)CCC(C=O)=C2Cl | -5 | nt | 7 | -1
CCOC(=O)c1c(NS(=O)(=O)c2cccc(OC)c2)sc2c1CCC2 | -1 | 79* | 8 | 44
CC(C)Oc1ccc(C(=O)NCc2cccs2)cc1 | -6 | nt | 8 | -1
Cc1cc(=O)[nH]c(-n2nc(C)c(Oc3ccccc3O)c2C)n1 | 4 | 38 | -15 | -20
O=C(c1ccco1)N1CCN(c2c(-c3ccccc3)c3cc(Cl)ccc3[nH]c2=O)CC1 | -5 | 70* | -7 | 24
CCCCC(=O)Nc1cccc(-c2nnc(-c3ccccc3)o2)c1 | 4 | 68* | -5 | -2
Cc1ccc(-c2nc(N/N=C/c3cccnc3)c3ccccc3n2)cc1 | -8 | nt | -5 | 95*
COc1ccc(C2C(C#N)=C(N)Oc3c2c(C)nn3-c2ccccc2)cc1Cn1nc(C)c([N+](=O)[O-])c1C (stereo unspecified) | 51* | nt | -11 | 11
COc1ccccc1NC(=O)Cn1nnc(-c2ccccc2NC(=O)c2cc3ccccc3oc2=O)n1 | 2 | nt | -13 | 3
SMILES | CD11b adhes enh | Ecoli tolC | Ecoli WT expand | Mac1 fbg inh
O=C(NC1CCCCCC1)c1c(O)c2ccccc2[nH]c1=O | 9 | -19 | -13 | 17
Cn1cccc1C(=O)C(=O)Nc1ccccc1 | nt | nt | 6 | nt
CC(C)CCN1C(=O)c2ccccc2C1C(=O)NCc1cccnc1 (stereo unspecified) | 1 | nt | 2 | -2
CCCc1c(C(=O)OCC)[nH]c2c1C(=O)CCC2 | -2 | 46 | 2 | 1
CCCCn1c(=O)n(Cc2cccc(F)c2)c(=O)c2c1ncn2Cc1ccco1 | 2 | 65* | -6 | 38
C=CCNc1oc(Cc2cccc3ccccc23)nc1C#N | -1 | 39 | -3 | 15
Cc1cccc(-c2cc3nc4c(c(N5CCC6(CC5)OCCO6)n3n2)CCCC4)c1 | nt | 51 | nt | nt
Cc1ccc(S(=O)(=O)NCc2ccncc2)cc1 | -5 | -11 | 4 | 69*
CC(C)c1ccc(C(=O)CSc2n[nH]c(-c3ccncc3)n2)cc1 | -2 | nt | -2 | -11
COc1ccc2c(-c3ccccc3)cc(N3CCOCC3)nc2c1 | 1 | 100* | -14 | -7
CCCN1C=CC(=C2C(=O)c3ccccc3C2=O)C=C1 | -10 | 3 | 7 | 95*
COC(=O)c1ccccc1S(=O)(=O)Nc1ccc(OC)nc1 | 0 | -15 | 3 | -12

Bioassay records from PubChem BioAssay.
